Results taken from ChEMBL document CHEMBL5303300, “EUbOPEN Chemogenomics Library - Multiplex” (2023).
Values joined by “and” are separate entries in the source; they are usually repeats but may differ in a detail not shown here. Equal values may be shown once.

Test system: HEK-293T
Experiment: Multiplex assay against HEK293T
Type: toxicity, cell-based
Conditions: human, number of replicates 2
In short: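 Values for tubulin, mitochondrial-mass and membrane-permeability phenotypes are per cents of cells with healthy nuclei. These cells were identified by CellPathfinder machine-learning gating of live cells that had been stained at seeding with Hoechst33342, BioTracker Green Microtubule Cytoskeleton Dye, MitoTracker Red and Annexin V Alexa Fluor 680 and imaged on a CQ1 microscope at 37°C and 5% CO2 after compound addition. The gating first set Hoechst high-intensity objects apart from normal cells, then split normal cells into healthy, pyknosed or fragmented nuclei, and pyknosed cells into mitotic or apoptotic.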

[1] = 12 h, 1 µM, compound concentration 1 uM
[2] = 12 h, 10 µM, compound concentration 10 uM
[3] = 24 h, 1 µM, compound concentration 1 uM
[4] = 24 h, 10 µM, compound concentration 10 uM
[5] = 48 h, 1 µM, compound concentration 1 uM
[6] = 48 h, 10 µM, compound concentration 10 uM

## C[C@@H](OC[C@@]1(c2ccccc2)CC[C@]2(CCC(=O)N2)CN1)c1cc(C(F)(F)F)cc(C(F)(F)F)c1 [ROLAPITANT]
[1]
  Population Apoptotic (%): 57% and 49%
  Population Fragmented Nuclei (%): 6% and 4%
  Population Healthy Nuclei (%): 72% and 81%
  Population Hoechst High Intensity Objects (%): 7% and 8%
  Population Membrane Permeable-Phenotype (%): 5% and 3%
  Population Mitochondria Different-Phenotype (%): 25% and 28%
  Population Mitotic Cells (%): 42% and 50%
  Population Normal (%): 92% and 91%
  Population Pyknosed Nuclei (%): 21% and 14%
  Population Tubulin-Different-Phenotype (%): 66% and 80%
  Total Cell Count: 453 and 616
[2]
  Population Apoptotic (%): 56% and 70%
  Population Fragmented Nuclei (%): 4%
  Population Healthy Nuclei (%): 80% and 77%
  Population Hoechst High Intensity Objects (%): 11% and 6%
  Population Membrane Permeable-Phenotype (%): 4% and 2%
  Population Mitochondria Different-Phenotype (%): 35% and 40%
  Population Mitotic Cells (%): 44% and 29%
  Population Normal (%): 88% and 93%
  Population Pyknosed Nuclei (%): 15% and 17%
  Population Tubulin-Different-Phenotype (%): 81% and 86%
  Total Cell Count: 563 and 415
[3]
  Population Apoptotic (%): 63% and 53%
  Population Fragmented Nuclei (%): 8% and 6%
  Population Healthy Nuclei (%): 75% and 80%
  Population Hoechst High Intensity Objects (%): 6% and 9%
  Population Membrane Permeable-Phenotype (%): 3% and 2%
  Population Mitochondria Different-Phenotype (%): 12% and 13%
  Population Mitotic Cells (%): 36% and 46%
  Population Normal (%): 93% and 90%
  Population Pyknosed Nuclei (%): 15% and 12%
  Population Tubulin-Different-Phenotype (%): 51% and 61%
  Total Cell Count: 631 and 823
[4]
  Population Apoptotic (%): 61%
  Population Fragmented Nuclei (%): 7%
  Population Healthy Nuclei (%): 81% and 77%
  Population Hoechst High Intensity Objects (%): 12% and 9%
  Population Membrane Permeable-Phenotype (%): 3%
  Population Mitochondria Different-Phenotype (%): 21% and 27%
  Population Mitotic Cells (%): 38%
  Population Normal (%): 87% and 90%
  Population Pyknosed Nuclei (%): 11% and 15%
  Population Tubulin-Different-Phenotype (%): 70% and 69%
  Total Cell Count: 730 and 604
[5]
  Population Apoptotic (%): 35% and 28%
  Population Fragmented Nuclei (%): 12% and 11%
  Population Healthy Nuclei (%): 82% and 83%
  Population Hoechst High Intensity Objects (%): 8% and 11%
  Population Membrane Permeable-Phenotype (%): 5% and 3%
  Population Mitochondria Different-Phenotype (%): 1% and 2%
  Population Mitotic Cells (%): 64% and 71%
  Population Normal (%): 91% and 88%
  Population Pyknosed Nuclei (%): 4% and 5%
  Population Tubulin-Different-Phenotype (%): 23% and 39%
  Total Cell Count: 1671
[6]
  Population Apoptotic (%): 50% and 48%
  Population Fragmented Nuclei (%): 11% and 8%
  Population Healthy Nuclei (%): 83% and 84%
  Population Hoechst High Intensity Objects (%): 9%
  Population Membrane Permeable-Phenotype (%): 6% and 3%
  Population Mitochondria Different-Phenotype (%): 4% and 11%
  Population Mitotic Cells (%): 49% and 51%
  Population Normal (%): 90%
  Population Pyknosed Nuclei (%): 5% and 7%
  Population Tubulin-Different-Phenotype (%): 53% and 48%
  Total Cell Count: 1126 and 904

## CC(C)S(=O)(=O)c1ccccc1Nc1nc(N[C@@H]2CCCN(CCCCCCCNC(=O)COc3cccc4c3C(=O)N(C3CCC(=O)N(C)C3=O)C4=O)C2)ncc1Cl (some centres undefined)
[1]
  Population Apoptotic (%): 55% and 78%
  Population Fragmented Nuclei (%): 6% and 3%
  Population Healthy Nuclei (%): 84% and 81%
  Population Hoechst High Intensity Objects (%): 11%
  Population Membrane Permeable-Phenotype (%): 0%
  Population Mitochondria Different-Phenotype (%): 39% and 45%
  Population Mitotic Cells (%): 44% and 21%
  Population Normal (%): 88%
  Population Pyknosed Nuclei (%): 8% and 14%
  Population Tubulin-Different-Phenotype (%): 56% and 62%
  Total Cell Count: 479 and 318
[2]
  Population Apoptotic (%): 60% and 74%
  Population Fragmented Nuclei (%): 3%
  Population Healthy Nuclei (%): 69% and 72%
  Population Hoechst High Intensity Objects (%): 18% and 14%
  Population Membrane Permeable-Phenotype (%): 2% and 3%
  Population Mitochondria Different-Phenotype (%): 76%
  Population Mitotic Cells (%): 39% and 25%
  Population Normal (%): 81% and 85%
  Population Pyknosed Nuclei (%): 26% and 24%
  Population Tubulin-Different-Phenotype (%): 49% and 77%
  Total Cell Count: 464 and 428
[3]
  Population Apoptotic (%): 48% and 83%
  Population Fragmented Nuclei (%): 2% and 4%
  Population Healthy Nuclei (%): 90% and 85%
  Population Hoechst High Intensity Objects (%): 7%
  Population Membrane Permeable-Phenotype (%): 0%
  Population Mitochondria Different-Phenotype (%): 20% and 21%
  Population Normal (%): 92%
  Population Pyknosed Nuclei (%): 7% and 10%
  Population Tubulin-Different-Phenotype (%): 40%
  Total Cell Count: 702 and 488
[4]
  Population Apoptotic (%): 82%
  Population Fragmented Nuclei (%): 4% and 5%
  Population Healthy Nuclei (%): 78%
  Population Hoechst High Intensity Objects (%): 18% and 16%
  Population Membrane Permeable-Phenotype (%): 0% and 1%
  Population Mitochondria Different-Phenotype (%): 80% and 91%
  Population Mitotic Cells (%): 17%
  Population Normal (%): 81% and 83%
  Population Pyknosed Nuclei (%): 17% and 16%
  Population Tubulin-Different-Phenotype (%): 90% and 92%
  Total Cell Count: 438 and 432
[5]
  Population Apoptotic (%): 40% and 66%
  Population Fragmented Nuclei (%): 8% and 4%
  Population Healthy Nuclei (%): 85%
  Population Hoechst High Intensity Objects (%): 8% and 7%
  Population Membrane Permeable-Phenotype (%): 2% and 1%
  Population Mitochondria Different-Phenotype (%): 7% and 11%
  Population Mitotic Cells (%): 60% and 33%
  Population Normal (%): 91% and 92%
  Population Pyknosed Nuclei (%): 5% and 9%
  Population Tubulin-Different-Phenotype (%): 26% and 27%
  Total Cell Count: 1045 and 630
[6]
  Population Apoptotic (%): 81% and 86%
  Population Fragmented Nuclei (%): 5%
  Population Healthy Nuclei (%): 82% and 78%
  Population Hoechst High Intensity Objects (%): 17% and 20%
  Population Membrane Permeable-Phenotype (%): 0%
  Population Mitochondria Different-Phenotype (%): 46% and 78%
  Population Mitotic Cells (%): 18% and 14%
  Population Normal (%): 82% and 79%
  Population Pyknosed Nuclei (%): 11% and 16%
  Population Tubulin-Different-Phenotype (%): 57% and 65%
  Total Cell Count: 458 and 378

## CS(=O)(=O)c1ccc(C(=O)Nc2cccc(COc3ccc(Br)cc3CN3CCC[C@H](O)C3)c2)c(Cl)c1.O=CO
[1]
  Population Healthy Nuclei (%): 82%
  Population Mitotic Cells (%): 45% and 44%
  Total Cell Count: 629 and 598
[2]
  Population Healthy Nuclei (%): 85% and 88%
  Population Mitotic Cells (%): 38% and 41%
  Total Cell Count: 549 and 638
[3]
  Population Healthy Nuclei (%): 83% and 85%
  Population Mitotic Cells (%): 60% and 48%
  Total Cell Count: 967 and 829
[4]
  Population Healthy Nuclei (%): 83% and 85%
  Population Mitotic Cells (%): 49% and 30%
  Total Cell Count: 569 and 612
[5]
  Population Healthy Nuclei (%): 82% and 86%
  Population Mitotic Cells (%): 82% and 78%
  Total Cell Count: 2080 and 1482
[6]
  Population Healthy Nuclei (%): 86% and 84%
  Population Mitotic Cells (%): 62% and 45%
  Total Cell Count: 820 and 907

## CCc1cnn2c(NCc3ccc[n+]([O-])c3)cc(N3CCCCC3CCO)nc12 (centres undefined)
[1]
  Population Apoptotic (%): 70% and 62%
  Population Fragmented Nuclei (%): 3% and 2%
  Population Healthy Nuclei (%): 83% and 90%
  Population Hoechst High Intensity Objects (%): 9% and 7%
  Population Membrane Permeable-Phenotype (%): 0% and 1%
  Population Mitochondria Different-Phenotype (%): 47% and 51%
  Population Mitotic Cells (%): 29% and 37%
  Population Normal (%): 90% and 92%
  Population Pyknosed Nuclei (%): 12% and 7%
  Population Tubulin-Different-Phenotype (%): 70% and 75%
  Total Cell Count: 349 and 339
[2]
  Population Apoptotic (%): 52% and 86%
  Population Fragmented Nuclei (%): 3%
  Population Healthy Nuclei (%): 89% and 90%
  Population Hoechst High Intensity Objects (%): 13%
  Population Membrane Permeable-Phenotype (%): 2% and 1%
  Population Mitochondria Different-Phenotype (%): 59% and 57%
  Population Normal (%): 86%
  Population Pyknosed Nuclei (%): 7% and 6%
  Population Tubulin-Different-Phenotype (%): 86%
  Total Cell Count: 345 and 378
[3]
  Population Apoptotic (%): 74% and 68%
  Population Fragmented Nuclei (%): 3% and 2%
  Population Healthy Nuclei (%): 86%
  Population Hoechst High Intensity Objects (%): 10% and 11%
  Population Membrane Permeable-Phenotype (%): 1% and 0%
  Population Mitochondria Different-Phenotype (%): 60% and 52%
  Population Mitotic Cells (%): 25% and 31%
  Population Normal (%): 89% and 88%
  Population Pyknosed Nuclei (%): 10% and 11%
  Population Tubulin-Different-Phenotype (%): 70% and 67%
  Total Cell Count: 295 and 327
[4]
  Population Apoptotic (%): 47% and 79%
  Population Fragmented Nuclei (%): 4% and 3%
  Population Healthy Nuclei (%): 88%
  Population Hoechst High Intensity Objects (%): 18% and 17%
  Population Membrane Permeable-Phenotype (%): 0%
  Population Mitochondria Different-Phenotype (%): 70% and 67%
  Population Mitotic Cells (%): 52% and 20%
  Population Normal (%): 81% and 82%
  Population Pyknosed Nuclei (%): 6% and 8%
  Population Tubulin-Different-Phenotype (%): 83% and 85%
  Total Cell Count: 300 and 355
[5]
  Population Apoptotic (%): 68% and 80%
  Population Fragmented Nuclei (%): 4% and 3%
  Population Healthy Nuclei (%): 85% and 80%
  Population Hoechst High Intensity Objects (%): 11% and 13%
  Population Membrane Permeable-Phenotype (%): 0%
  Population Mitochondria Different-Phenotype (%): 71% and 75%
  Population Mitotic Cells (%): 32% and 19%
  Population Normal (%): 88% and 86%
  Population Pyknosed Nuclei (%): 10% and 16%
  Population Tubulin-Different-Phenotype (%): 74% and 67%
  Total Cell Count: 268 and 257
[6]
  Population Apoptotic (%): 43% and 68%
  Population Fragmented Nuclei (%): 1% and 5%
  Population Healthy Nuclei (%): 91% and 87%
  Population Hoechst High Intensity Objects (%): 19% and 20%
  Population Membrane Permeable-Phenotype (%): 1% and 0%
  Population Mitochondria Different-Phenotype (%): 74% and 73%
  Population Mitotic Cells (%): 56% and 31%
  Population Normal (%): 80% and 79%
  Population Pyknosed Nuclei (%): 6% and 7%
  Population Tubulin-Different-Phenotype (%): 83%
  Total Cell Count: 292 and 309
